The source made the active and inactive calls. The rule behind the calls is not given here.
Legend:
SK-N-SH = assay: Antitumour activity against human SK-N-SH cells assessed as cell growth inhibition measured after 72 hrs by SRB assay; format: functional, cell-based
Method in brief: (§1)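 Exponentially growing cells trypsinized, seeded at 5 × 10^4 cells/mL in 96-well plates, cultured overnight, then exposed to compounds for 72 h. Cells fixed with 10% TCA 1 h, stained with SRB 15 min, dye dissolved in Tris-HCl, absorbance read; 50% growth-inhibitory concentration calculated.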

B16 = assay: Antitumour activity against mouse B16 cells assessed as cell growth inhibition measured after 72 hrs by SRB assay; format: functional, cell-based; conditions: B16, 72 h; method in brief: as §1
ECa-109 cell line = assay: Antitumour activity against human EC109 cells assessed as cell growth inhibition measured after 72 hrs by SRB assay; format: functional, cell-based; conditions: ECa-109, 72 h; method in brief: as §1
MGC-803 = assay: Antitumour activity against human MGC803 cells assessed as cell growth inhibition measured after 72 hrs by SRB assay; format: functional, cell-based; conditions: MGC-803, 72 h; method in brief: as §1
A549 = assay: Antitumour activity against human A549 cells assessed as cell growth inhibition measured after 72 hrs by SRB assay; format: functional, cell-based; conditions: A549, 72 h; method in brief: as §1
SMMC-7721 = assay: Antitumour activity against human SMMC7721 cells assessed as cell growth inhibition measured after 72 hrs by SRB assay; format: functional, cell-based; conditions: SMMC-7721, 72 h; method in brief: as §1
HEK293 = assay: Cytotoxicity against human HEK293 cells measured after 48 to 72 hrs by MTT assay; format: cell-based
Method in brief: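 Cells seeded at 3 × 10^3 per well in 96-well plates, incubated overnight, then given fresh medium with a range of drug concentrations for 48 h or 72 h. MTT added (final 500 µg/mL) for 4 h, formazan dissolved in DMSO, absorbance at 570 nm; IC50 derived. Mean ± SD of 3 independent tests.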

[1] = Solubility of the compound in water; format: physicochemical; conditions: buffer
HeLa = assay: Antiproliferative activity against human HeLa cells measured after 72 hrs by MTT assay; format: functional, cell-based
Chorioallantoic membrane = assay: Antiangiogenic activity in chicken chorioallantoic membrane assessed as reduction in neovascularization at 50 ug/ml measured after 72 hrs by CAM assay; format: functional; conditions: Gallus gallus
Method in brief: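 Fertilized chicken eggs incubated 6 days at 37 °C; shell windowed and CAM treated (compounds and controls at […] as printed; saline vehicle control). Eggs re-incubated humidified; membranes fixed and harvested after 72 h. Angiogenesis scored by counting blood vessels and imaging neovascular zones; ten eggs per group.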

MCF7 = assay: Antiproliferative activity against human MCF7 cells measured after 72 hrs by MTT assay; format: functional, cell-based; conditions: MCF7, 72 h
MDA-MB-231 = assay: Antiproliferative activity against human MDA-MB-231 cells measured after 72 hrs by MTT assay; format: functional, cell-based; conditions: MDA-MB-231, 72 h
CCRF-CEM = assay: Anticancer activity against human CCRF-CEM cells measured after 48 hrs by SRB assay; format: functional
K562 = assay: Anticancer activity against human K562 cells measured after 48 hrs by SRB assay; format: functional; conditions: K562, 48 h
RPMI-8226 = assay: Anticancer activity against human RPMI8226 cells measured after 48 hrs by SRB assay; format: functional; conditions: RPMI-8226, 48 h
SR = assay: Anticancer activity against human SR cells measured after 48 hrs by SRB assay; format: functional
HCT-116 = assay: Antiproliferative activity against human HCT116 cells measured after 48 hrs by SRB assay; format: functional; conditions: HCT-116, 48 h
NCI-H460 = assay: Antiproliferative activity against human NCI-H460 cells measured after 48 hrs by SRB assay; format: functional; conditions: NCI-H460, 48 h
U-251 = assay: Antiproliferative activity against human U251 cells measured after 48 hrs by SRB assay; format: functional; conditions: U-251, 48 h
MDA-MB-435 = assay: Antiproliferative activity against human MDA-MB-435 cells measured after 48 hrs by SRB assay; format: functional; conditions: MDA-MB-435, 48 h

Structure (SMILES)	IC50 (SK-N-SH) [µM]	IC50 (B16) [µM]	IC50 (ECa-109 cell line) [µM]	IC50 (MGC-803) [µM]	IC50 (A549) [µM]	IC50 (SMMC-7721) [µM]	IC50 (HEK293) [µM]	solubility [1]	further results
COc1cc2c(cc1O)CC[C@@H]1[C@@H]2CC[C@]2(C)C(=O)/C(=C/c3cccc(OC)c3OC)C[C@@H]12	18.2	12.7	10.5	18.3	20.4	8.6	51	Soluble	
COc1cc2c(cc1O)CC[C@@H]1[C@@H]2CC[C@]2(C)C(=O)/C(=C/c3cc(OC)c(OC)c(OC)c3)C[C@@H]12	14.3	18.8	13.9	18.7	14.5	2.8			
COc1ccccc1/C=C/C(=O)c1cc2c(cc1O)CC[C@@H]1[C@@H]2CC[C@]2(C)[C@@H](O)CC[C@@H]12	22.2	16.5	26.5	9.8	5.9	0.6			
C[C@]12CC[C@@H]3c4ccc(O)cc4CC[C@H]3[C@@H]1C/C(=N\O)C2=O									IC50 (HeLa): 4.41 µM
C[C@]12CC[C@@H]3c4cc(C(=O)/C=C/c5ccc(Cl)cc5)c(O)cc4CC[C@H]3[C@@H]1CC[C@@H]2O	15	15.3	14	15.7	12.1	44.9			
COc1cc2c(cc1O)CC[C@@H]1[C@@H]2CC[C@]2(C)C(=O)/C(=C/c3ccccc3)C[C@@H]12	22.4	17.8	22.8	17.7	19.4	17.2			
COc1cc2c(cc1O)CC[C@@H]1[C@@H]2CC[C@]2(C)C(=O)/C(=C/c3ccc(Cl)cc3Cl)C[C@@H]12	17.8	16.5	15.3	15.8	15.5	1.7			
COc1cc2c(cc1O)CC[C@@H]1[C@@H]2CC[C@]2(C)C(=O)/C(=C/c3cc(F)cc(F)c3)C[C@@H]12	8	14.2	16.2	10.7	15	5.1			
C[C@]12CC[C@@H]3c4cc(C(=O)/C=C/c5ccc(OCc6ccccc6)cc5)c(O)cc4CC[C@H]3[C@@H]1CC[C@@H]2O	> 128	> 128	> 128	> 128	52.6	> 128	> 100	Soluble	inhibition (Chorioallantoic membrane): Active
COc1ccc(/C=C/C(=O)c2cc3c(cc2O)CC[C@@H]2[C@@H]3CC[C@]3(C)[C@@H](O)CC[C@@H]23)cc1	18.9	17.4	18.2	12.2	8.6	16.1			
C[C@]12CC[C@H]3[C@@H](CCC4=CC(=O)CC[C@@]43C)[C@@H]1CC[C@@H]2C(=O)/C=C/c1ccc(F)cc1									IC50 (MCF7): 2 µM; IC50 (MDA-MB-231): 2 µM
COc1cccc(/C=C/C(=O)c2cc3c(cc2O)CC[C@@H]2[C@@H]3CC[C@]3(C)[C@@H](O)CC[C@@H]23)c1	4.5	8.9	5.6	4	5.5	26.1	13.1	Soluble	inhibition (Chorioallantoic membrane): Active
COc1cc2c(cc1O)CC[C@@H]1[C@@H]2CC[C@]2(C)C(=O)/C(=C/c3ccc(F)cc3)C[C@@H]12	27	16.8	19.9	13.5	25.3	8.2	87.8	Soluble	inhibition (Chorioallantoic membrane): Active
COc1cc2c(cc1O)CC[C@@H]1[C@@H]2CC[C@]2(C)C(=O)/C(=C/c3ccc(S(C)(=O)=O)cc3)C[C@@H]12	20.5	7.7	18.2	10.5	5.9	37.3	> 100		
COc1cc2c(cc1O)CC[C@@H]1[C@@H]2CC[C@]2(C)C(=O)/C(=C/c3cccc([N+](=O)[O-])c3)C[C@@H]12	24.5	6.7	23.3	12.7	21.2	8.1		Soluble	
CN1CCN(C(=O)COc2ccc(/C=C3\C[C@H]4[C@@H]5CC=C6CC(Cl)CC[C@]6(C)[C@H]5CC[C@]4(C)C3=O)cc2)CC1 (some centres undefined)									GI50 (CCRF-CEM): 3.94 µM; GI50 (K562): 2.61 µM; GI50 (RPMI-8226): 6.9 µM; GI50 (SR): 1.79 µM
COc1cc2c(cc1O)CC[C@@H]1[C@@H]2CC[C@]2(C)C(=O)/C(=C/c3cccc(Cl)c3)C[C@@H]12	21	10.1	24.3	12.3	22.6	16.9	77.1	Soluble	inhibition (Chorioallantoic membrane): Active
COc1cc2c(cc1O)CC[C@@H]1[C@@H]2CC[C@]2(C)C(=O)/C(=C/c3ccc(C)cc3)C[C@@H]12	20.1	6	22.5	20.5	53	20.8			
C[C@]12CC[C@@H]3c4cc(C(=O)/C=C/c5cccc(Cl)c5)c(O)cc4CC[C@H]3[C@@H]1CC[C@@H]2O	10.3	12.4	8.5	8	10.9	6.3			
C[C@]12CC[C@@H]3c4cc(C(=O)/C=C/c5ccccc5Cl)c(O)cc4CC[C@H]3[C@@H]1CC[C@@H]2O	16.4	15.9	13.2	8.3	15.5	11.3			
C[C@]12CC[C@@H]3c4cc(C(=O)/C=C/c5ccc(Cl)cc5Cl)c(O)cc4CC[C@H]3[C@@H]1CC[C@@H]2O	22.7	13.1	19.4	12.5	13.7	14.5			
COc1cc2c(cc1O)CC[C@@H]1[C@@H]2CC[C@]2(C)C(=O)/C(=C/c3ccc(Br)cc3)C[C@@H]12	42	2.6	17.6	14.1	39.4	0.1	48.9	Soluble	inhibition (Chorioallantoic membrane): Active
C=C1CC[C@H]2[C@@H]3CCc4cc(O)c(/C=C/C(=O)c5cc(OC)c(OC)c(OC)c5)cc4[C@H]3CC[C@]12C									GI50 (HCT-116): 1.6 µM; GI50 (NCI-H460): 2.6 µM; GI50 (U-251): 1.4 µM; GI50 (MDA-MB-435): 1.6 µM

From ChEMBL document CHEMBL4393712, “Discovery of chalcone-modified estradiol analogs as antitumour agents that Inhibit tumour angiogenesis and epithelial to mesenchymal transition” (Eur J Med Chem, 2019)
